Results: ChEMBL document CHEMBL2311424, “Inhibitors of human immunodeficiency virus type 1 (HIV-1) attachment 13. Synthesis and profiling of a novel amminium prodrug of the HIV-1 attachment inhibitor BMS-585248” (J Med Chem, 2013)

How the values were obtained:
[1] = Cmax in beagle dog at 5 mg/kg, po; assay type: ADME, organism-based, Canis lupus familiaris; design: dose 5 mg/kg, route oral; conditions: in vivo
Canis familiaris = experiment: AUC in beagle dog assessed as BMS-585248 level at 5 mg/kg, po; assay type: ADME, organism-based, Canis lupus familiaris, Plasma; design: dose 5 mg/kg, route oral; conditions: in vivo
[2] = Prodrug activation in Tris-HCl buffer assessed as BMS-585248 formation at pH 7.4
Procedure, shortened: (§1)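 Prodrug at 10 μM final incubated 60 min at 37 °C in Tris-HCl buffer pH 7.4, rat blood or rat plasma, aerobic. Aliquots quenched with equal volume ice-cold acetonitrile, centrifuged, supernatant analysed by LC/MS/MS for prodrug and parent.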

Liver = experiment: Prodrug activation in rat liver cytosol assessed as BMS-585248 formation; assay type: tissue-based
Procedure, shortened: (§2)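 Rat liver cytosol (2 mg/mL) or microsomes (1 mg/mL) incubated with prodrug (10 μM final) and 1 mM NADPH up to 2 h at 37 °C, shaking; anaerobic runs used nitrogen-purged 0.1 M phosphate buffer with 10 mM MgCl2 under humidified nitrogen for 60 min. Acetonitrile quench, LC/MS/MS of prodrug and parent.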

[3] = Half life in beagle dog at 1 mg/kg, iv; assay type: ADME, organism-based, Canis lupus familiaris; design: dose 1 mg/kg, route intravenous; conditions: in vivo
[4] = Clearance in beagle dog at 1 mg/kg, iv; assay type: ADME, organism-based, Canis lupus familiaris; design: dose 1 mg/kg, route intravenous; conditions: in vivo
Blood = experiment: Prodrug activation in rat blood assessed as BMS-585248 formation; assay type: tissue-based; procedure, shortened: as §1
[5] = Permeability across human Caco2 cells; assay type: ADME, cell-based; conditions: Caco-2, read-out: permeability
Hepatocyte = experiment: Prodrug activation in rat hepatocytes assessed as BMS-585248 formation; assay type: cell-based
Procedure, shortened: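 In-house isolated rat hepatocytes incubated with prodrug (10 μM final) for 2 h at 37 °C in humidified 95/5% air/CO2; aliquots quenched in ice-cold acetonitrile, centrifuged, prodrug and parent quantified by LC/MS/MS.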

[6] = tested on: Human immunodeficiency virus 1; experiment: Antiviral activity against HIV1; assay type: functional, organism-based
Liver microsomes = experiment: Prodrug activation in rat liver microsomes assessed as BMS-585248 formation; design: species or system Microsome; procedure, shortened: as §2
Plasma = experiment: Prodrug activation in rat plasma assessed as BMS-585248 formation; assay type: cell-free; procedure, shortened: as §1
[7] = AUC in beagle dog at 5 mg/kg, po; assay type: ADME, organism-based, Canis lupus familiaris; design: dose 5 mg/kg, route oral; conditions: plasma
[8] = Volume of distribution in beagle dog at 1 mg/kg, iv; assay type: ADME, organism-based, Canis lupus familiaris; design: dose 1 mg/kg, route intravenous; conditions: in vivo
[9] = Aqueous solubility of the compound; assay type: physicochemical
Rattus norvegicus [10] = experiment: Prodrug conversion in Sprague-Dawley rat assessed as BMS-585248 level at 1 mg/kg, iv after 5 mins; assay type: ADME, organism-based; design: dose 1 mg/kg, route intravenous; conditions: in vivo
Procedure, shortened: (§3)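 Male rats, groups of three; prodrug trifluoroacetate salt given by IV bolus (1 mg/kg) or oral gavage (5 mg/kg) after overnight fast, both from a 1 mg/mL solution in PEG-400/ethanol 90/10 v/v. Plasma sampled up to 24 h, stored at −20 °C, parent and prodrug quantified by LC/MS/MS; noncompartmental analysis.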

[11] = AUC in Sprague-Dawley rat at 1 mg/kg, iv; assay type: ADME, organism-based; design: dose 1 mg/kg, route intravenous; conditions: plasma; procedure, shortened: as §3
Rattus norvegicus [12] = experiment: AUC in Sprague-Dawley rat assessed as BMS-585248 level at 1 mg/kg, iv; assay type: ADME, organism-based, Plasma; design: dose 1 mg/kg, route intravenous; conditions: in vivo; procedure, shortened: as §3
[13] = Volume of distribution in Sprague-Dawley rat at 1 mg/kg, iv; assay type: ADME, organism-based; design: dose 1 mg/kg, route intravenous; conditions: in vivo; procedure, shortened: as §3
Rattus norvegicus [14] = experiment: Total AUC in Sprague-Dawley rat assessed as BMS-585248 level at 5 mg/kg, po; assay type: ADME, organism-based; design: dose 5 mg/kg, route oral, time AUCmax; conditions: in vivo
Procedure, shortened: (§4)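 Oral dose escalation in male rats, groups of three, dosed by gavage from solutions in water with 0.5% methylcellulose: prodrug trifluoroacetate salt at 5, 25 and 200 mg/kg; parent at 15, 75 and 200 mg/kg. Plasma analysed by LC/MS/MS; noncompartmental PK.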

[15] = AUC in Sprague-Dawley rat at 5 mg/kg, po; assay type: ADME, organism-based; design: dose 5 mg/kg, route oral; conditions: plasma; procedure, shortened: as §3
Rattus norvegicus [16] = experiment: AUC in Sprague-Dawley rat assessed as BMS-585248 level at 5 mg/kg, po; assay type: ADME, organism-based, Plasma; design: dose 5 mg/kg, route oral; conditions: in vivo; procedure, shortened: as §3
Rattus norvegicus [17] = experiment: Cmax in Sprague-Dawley rat assessed as BMS-585248 level at 5 mg/kg, po; assay type: ADME, organism-based; design: dose 5 mg/kg, route oral; conditions: in vivo; procedure, shortened: as §4
[18] = Cmax in Sprague-Dawley rat at 5 mg/kg, po after 6 hrs; assay type: ADME, organism-based; design: dose 5 mg/kg, route oral; conditions: in vivo
[19] = Cmax in dual cannulated portal vein Sprague-Dawley rat at 5 mg/kg, po; assay type: ADME, organism-based; design: dose 5 mg/kg, route oral
Rattus norvegicus [20] = experiment: AUClast in bacitracin, neomycin sulfate and tetracycline treated Sprague-Dawley rat assessed as BMS-585248 level at 5 mg/kg, po; assay type: ADME, organism-based, Plasma; design: dose 5 mg/kg, route oral, time 0 - last; conditions: in vivo
Procedure, shortened: (§5)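 Male rats (n = 3 per group) pretreated 2 days with saline or an antibiotic mix (bacitracin 400 mg/kg BID, neomycin sulfate 400 mg/kg BID, tetracycline 200 mg/kg), then given prodrug 5 mg/kg orally. Plasma to 24 h, stored −20 °C, LC/MS/MS quantitation of prodrug and parent.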

[21] = Clearance in Sprague-Dawley rat at 1 mg/kg, iv; assay type: ADME, organism-based; design: dose 1 mg/kg, route intravenous; conditions: in vivo; procedure, shortened: as §3
Rattus norvegicus [22] = experiment: Cmax in Sprague-Dawley rat assessed as BMS-585248 level at 200 mg/kg, po; assay type: ADME, organism-based; design: dose 200 mg/kg, route oral; conditions: in vivo; procedure, shortened: as §4
Rattus norvegicus [23] = experiment: Cmax in dual cannulated portal vein Sprague-Dawley rat assessed as BMS-585248 level at 5 mg/kg, po; assay type: ADME, organism-based; design: dose 5 mg/kg, route oral; conditions: in vivo
Rattus norvegicus [24] = experiment: AUC in dual cannulated portal vein Sprague-Dawley rat assessed as BMS-585248 level at 5 mg/kg, po; assay type: ADME, organism-based, Plasma; design: dose 5 mg/kg, route oral; conditions: in vivo
Rattus norvegicus [25] = experiment: Cmax in Sprague-Dawley rat assessed as BMS-585248 level at 25 mg/kg, po; assay type: ADME, organism-based; design: dose 25 mg/kg, route oral; conditions: in vivo; procedure, shortened: as §4
Rattus norvegicus [26] = experiment: Total AUC in Sprague-Dawley rat assessed as BMS-585248 level at 25 mg/kg, po; assay type: ADME, organism-based; design: time AUCmax, dose 25 mg/kg, route oral; conditions: in vivo; procedure, shortened: as §4
[27] = AUC in dual cannulated portal vein Sprague-Dawley rat at 5 mg/kg, po; assay type: ADME, organism-based; design: dose 5 mg/kg, route oral; conditions: plasma
Rattus norvegicus [28] = experiment: AUClast in Sprague-Dawley rat assessed as BMS-585248 level at 5 mg/kg, po; assay type: ADME, organism-based, Plasma; design: time 0 - last, dose 5 mg/kg, route oral; conditions: in vivo; procedure, shortened: as §5
Rattus norvegicus [29] = experiment: Total AUC in Sprague-Dawley rat assessed as BMS-585248 level at 200 mg/kg, po; assay type: ADME, organism-based; design: time AUCmax, dose 200 mg/kg, route oral; conditions: in vivo; procedure, shortened: as §4
Rattus norvegicus [30] = experiment: Cmax in Sprague-Dawley rat assessed as BMS-585248 level at 5 mg/kg, po after 6 hrs; assay type: ADME, organism-based; design: dose 5 mg/kg, route oral; conditions: in vivo
[31] = Half life in Sprague-Dawley rat at 1 mg/kg, iv; assay type: ADME, organism-based; design: dose 1 mg/kg, route intravenous; conditions: in vivo; procedure, shortened: as §3
[32] = Drug excretion in bile duct cannulated Sprague-Dawley rat urine at 1 mg/kg, iv up to 2 hrs; assay type: ADME, organism-based; design: dose 1 mg/kg, route intravenous; conditions: read-out: Drug excretion
Procedure, shortened: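 Bile duct/jugular vein cannulated male rats (n = 3) given prodrug 1 mg/kg IV; plasma, bile and urine collected up to 6 h. Biotransformation profiled by UPLC on C18 at 40 °C with gradient elution, positive electrospray full-scan MS and data-dependent MS/MS; relative percentages of prodrug, N-acetyl conjugate and parent reported.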

Rattus norvegicus [33] = experiment: Cmax in bacitracin, neomycin sulfate and tetracycline treated Sprague-Dawley rat assessed as BMS-585248 level at 5 mg/kg, po; assay type: ADME, organism-based; design: dose 5 mg/kg, route oral; conditions: in vivo; procedure, shortened: as §5
[34] = Cmax in Sprague-Dawley rat at 15 mg/kg, po; conditions: in vivo
[35] = Total AUC in Sprague-Dawley rat at 75 mg/kg, po; assay type: ADME, organism-based; design: time AUCmax, dose 75 mg/kg, route oral; conditions: in vivo; procedure, shortened: as §4
[36] = Total AUC in Sprague-Dawley rat at 200 mg/kg, po; assay type: ADME, organism-based; design: time AUCmax, dose 200 mg/kg, route oral; conditions: in vivo; procedure, shortened: as §4
[37] = Total AUC in Sprague-Dawley rat at 15 mg/kg, po; conditions: in vivo
[38] = AUClast in bacitracin, neomycin sulfate and tetracycline treated Sprague-Dawley rat at 5 mg/kg, po; assay type: ADME, organism-based; design: time 0 - last, dose 5 mg/kg, route oral; conditions: plasma; procedure, shortened: as §5
[39] = AUClast in Sprague-Dawley rat at 5 mg/kg, po; assay type: ADME, organism-based; design: time 0 - last, dose 5 mg/kg, route oral; conditions: plasma; procedure, shortened: as §5
Rattus norvegicus [40] = experiment: Cmax in bacitracin, neomycin sulfate and tetracycline treated Sprague-Dawley rat at 5 mg/kg, po; assay type: ADME, organism-based; design: dose 5 mg/kg, route oral; conditions: in vivo; procedure, shortened: as §5
[41] = Cmax in Sprague-Dawley rat at 200 mg/kg, po; assay type: ADME, organism-based; design: dose 200 mg/kg, route oral; conditions: in vivo; procedure, shortened: as §4
[42] = Cmax in Sprague-Dawley rat at 75 mg/kg, po; assay type: ADME, organism-based; design: dose 75 mg/kg, route oral; conditions: in vivo; procedure, shortened: as §4

Compound: N[n+]1ccn(-c2ncc(F)c3c(C(=O)C(=O)N4CCN(C(=O)c5ccccc5)CC4)c[nH]c23)n1.[Cl-]
- Cmax [1]: 139 nM
- AUC (Canis familiaris): 8.064 µM·h
- Drug metabolism [2]: Not Active
- Drug metabolism (Liver): Not Active
- half-life [3]: 54 min
- clearance [4]: 13.8 mL/min/kg
- Drug metabolism (Blood): Not Active
- Papp [5]: 1.5 ×10⁻⁶ cm/s
- Drug metabolism (Hepatocyte): Not Active
- EC50 [6]: 1.76 nM
- Drug metabolism (Liver microsomes): Not Active
- Drug metabolism (Plasma): Not Active
- AUC [7]: 0.217 µM·h
- Vd [8]: 0.3 L/kg
- solubility [9]: 1760 µg/mL

Compound: N[n+]1ccn(-c2ncc(F)c3c(C(=O)C(=O)N4CCN(C(=O)c5ccccc5)CC4)c[nH]c23)n1.O=C([O-])C(F)(F)F
- Drug metabolism (Rattus norvegicus [10]): Active
- AUC [11]: 1.55 µM·h
- AUC (Rattus norvegicus [12]): 3.22 µM·h
- Vd [13]: 0.29 L/kg
- AUC (Rattus norvegicus [14]): 8 µM·h
- AUC [15]: 0.0208 µM·h
- AUC (Rattus norvegicus [16]): 28.098 µM·h
- Cmax (Rattus norvegicus [17]): 1300 nM
- Cmax [18]: 23 nM
- Cmax [19]: 74 nM
- AUClast (Rattus norvegicus [20]): 0.148 µM·h
- clearance [21]: 23 mL/min/kg
- Cmax (Rattus norvegicus [22]): 77000 nM
- Cmax (Rattus norvegicus [23]): 2140 nM
- AUC (Rattus norvegicus [24]): 23.873 µM·h
- Cmax (Rattus norvegicus [25]): 12000 nM
- AUC (Rattus norvegicus [26]): 72 µM·h
- AUC [27]: 0.035 µM·h
- AUClast (Rattus norvegicus [28]): 0.112 µM·h
- AUC (Rattus norvegicus [29]): 996 µM·h
- Cmax (Rattus norvegicus [30]): 3120 nM
- half-life [31]: 18 min
- dose excreted at 2 h [32]: 80%
- Cmax (Rattus norvegicus [33]): 79 nM

Compound: CC(=O)N[n+]1ccn(-c2ncc(F)c3c(C(=O)C(=O)N4CCN(C(=O)c5ccccc5)CC4)c[nH]c23)n1
- dose excreted at 2 h [32]: 16.5%

Compound: O=C(C(=O)N1CCN(C(=O)c2ccccc2)CC1)c1c[nH]c2c(-n3ccnn3)ncc(F)c12
- Cmax [34]: 6600 nM
- AUC [35]: 115 µM·h
- AUC [36]: 145 µM·h
- AUC [37]: 42 µM·h
- AUC(0-t) [38]: 13.8 µM·h
- AUC(0-t) [39]: 47.5 µM·h
- Cmax (Rattus norvegicus [40]): 18 nM
- EC50 [6]: 0.06 nM
- Cmax [41]: 11000 nM
- Cmax [42]: 8400 nM
- dose excreted at 2 h [32]: 3.5%
